Among the data in ChEMBL document CHEMBL4680065, “Pharmacophore-based screening of diamidine small molecule inhibitors for protein arginine methyltransferases” (RSC Med Chem, 2021) are IC50, Activity and inhibition values, retold here.

The target of assay [1] is Protein arginine N-methyltransferase 6 (Homo sapiens, UniProt Q96LA8). The experiment in a line: Inhibition of PRMT6 (unknown origin) using biotin-labeled SMD1 as substrate incubated for 30 mins in presence of [3H]-SAM cofactor by scintillation proximity assay. (In general: In a scintillation proximity assay essentially only radioactivity close to the scintillant gives light.)
Sequence of Protein arginine N-methyltransferase 6 (Q96LA8 whole entry): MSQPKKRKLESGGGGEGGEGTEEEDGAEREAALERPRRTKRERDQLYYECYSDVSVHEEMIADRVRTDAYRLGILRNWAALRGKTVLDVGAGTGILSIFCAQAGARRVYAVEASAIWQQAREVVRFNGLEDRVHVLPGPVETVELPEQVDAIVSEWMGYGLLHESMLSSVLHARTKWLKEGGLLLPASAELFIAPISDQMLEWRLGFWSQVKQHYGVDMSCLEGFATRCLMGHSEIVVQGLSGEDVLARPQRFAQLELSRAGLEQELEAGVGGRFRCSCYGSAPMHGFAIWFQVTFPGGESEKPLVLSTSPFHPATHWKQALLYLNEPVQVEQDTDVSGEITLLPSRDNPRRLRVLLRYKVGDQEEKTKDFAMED

Assay [2] addresses Protein arginine N-methyltransferase 8 (Homo sapiens, UniProt Q9NR22). The experiment in a line: Inhibition of recombinant His-tagged human PRMT8 expressed in Escherichia coli BL21 (DE3) using biotin-labeled histone H4-20 peptide as substrate incubated for 8 mins in presence of [3H]-SAM cofactor by scintillation proximity assay. An outline of the steps:
(§1)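 The inhibitor was serially diluted and added to the enzyme, [3H]-SAM and substrate mixture, and methylated substrate was quantified by scintillation proximity assay. Reactions were held at initial rate, with yield under 10% and substrate near Km. PRMT3, PRMT8 and G9a were His-tagged human proteins, and PRMT7 was GST-tagged, all expressed in E. coli and affinity-purified.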

Assay [3] deals with T1, Histone-lysine N-methyltransferase EHMT2 (Homo sapiens, UniProt Q96KQ7).
T1 sequence (Q96KQ7 whole entry): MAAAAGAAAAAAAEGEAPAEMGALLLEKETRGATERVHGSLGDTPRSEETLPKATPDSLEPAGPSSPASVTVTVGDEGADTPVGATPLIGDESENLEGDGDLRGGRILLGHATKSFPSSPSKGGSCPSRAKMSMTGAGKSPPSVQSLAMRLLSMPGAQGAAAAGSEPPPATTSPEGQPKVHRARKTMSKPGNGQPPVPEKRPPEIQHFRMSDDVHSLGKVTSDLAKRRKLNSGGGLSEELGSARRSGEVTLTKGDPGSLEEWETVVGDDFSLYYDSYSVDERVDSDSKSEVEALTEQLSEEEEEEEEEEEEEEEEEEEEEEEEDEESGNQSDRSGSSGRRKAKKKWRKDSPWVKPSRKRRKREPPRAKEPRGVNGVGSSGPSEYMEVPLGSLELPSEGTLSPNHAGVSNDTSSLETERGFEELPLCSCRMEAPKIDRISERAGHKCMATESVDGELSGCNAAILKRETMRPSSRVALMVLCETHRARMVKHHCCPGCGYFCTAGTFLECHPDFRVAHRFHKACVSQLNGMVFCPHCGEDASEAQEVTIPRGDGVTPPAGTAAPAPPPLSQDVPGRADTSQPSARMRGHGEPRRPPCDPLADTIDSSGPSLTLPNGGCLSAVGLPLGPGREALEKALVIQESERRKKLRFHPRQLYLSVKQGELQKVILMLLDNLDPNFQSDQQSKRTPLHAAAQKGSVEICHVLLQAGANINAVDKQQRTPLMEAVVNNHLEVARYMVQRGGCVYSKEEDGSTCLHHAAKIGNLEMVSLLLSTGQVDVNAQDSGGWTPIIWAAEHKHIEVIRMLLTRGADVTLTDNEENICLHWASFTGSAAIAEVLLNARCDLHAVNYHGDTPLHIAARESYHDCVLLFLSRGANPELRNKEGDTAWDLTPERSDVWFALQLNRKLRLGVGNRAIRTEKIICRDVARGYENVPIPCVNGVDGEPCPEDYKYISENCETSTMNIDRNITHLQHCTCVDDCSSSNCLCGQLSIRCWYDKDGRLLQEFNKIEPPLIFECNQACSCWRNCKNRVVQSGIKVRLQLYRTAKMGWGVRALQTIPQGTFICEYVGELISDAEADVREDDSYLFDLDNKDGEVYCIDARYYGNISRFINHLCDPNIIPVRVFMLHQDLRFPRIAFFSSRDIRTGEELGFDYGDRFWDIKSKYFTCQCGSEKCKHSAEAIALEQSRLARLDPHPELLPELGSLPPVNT
The assay can be described thus: Inhibition of recombinant His-tagged human G9a expressed in Escherichia coli BL21 (DE3) using biotin-labeled histone H3-20 peptide as substrate incubated for 30 mins in presence of [3H]-SAM cofactor by scintillation proximity assay. An outline of the steps: as §1

For assay [4], the target named is T2, Histone-lysine N-methyltransferase EHMT2 (Homo sapiens) (UniProt Q96KQ7).
T2 sequence (whole entry): T1 sequence (Q96KQ7 whole entry)
The assay can be described thus: Inhibition of recombinant His-tagged human G9a expressed in Escherichia coli BL21 (DE3) assessed as residual activity at 10 uM using biotin-labeled histone H3-20 peptide as substrate incubated for 30 mins in presence of [3H]-SAM cofactor by scintillation proximity assay relative to control. In a few lines:
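Single-point profiling used 10 μM inhibitor added to the enzyme, [3H]-SAM and substrate mixture. Methylated substrate was quantified by scintillation proximity assay. Reactions were held at initial rate, with yield under 10% and substrate near Km. Enzyme, [3H]-SAM and substrate final levels are given in the supplement.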

Assay [5] addresses T3, Protein arginine N-methyltransferase 1 (Homo sapiens, UniProt Q99873). The experiment in a line: Non-competitive inhibition of recombinant His-tagged PRMT1 (unknown origin) expressed in Escherichia coli BL21 (DE3) using varying levels of biotin-labeled histone H4-20 as substrate. In a few lines: (§2)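 His-tagged human PRMT1 was expressed in E. coli BL21(DE3) and Ni-affinity purified. IC50 was measured by SPA at varied SAM or biotinylated H4 peptide (0.3125–4.5 μM), with the other component fixed near its Km (0.5 μM); n = 2.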

Assay [6] has as its target T3, Protein arginine N-methyltransferase 1. The assay can be described thus: Non-competitive inhibition of recombinant His-tagged PRMT1 (unknown origin) expressed in Escherichia coli BL21 (DE3) using varying levels of [3H]-SAM as cofactor. An outline of the steps: as §2
Assay [7] relates to K562. The assay can be described thus: Antiproliferative activity against human K562 cells assessed as inhibition of cell growth measured after 72 hrs by CellTiter-Glo assay. The format is functional, cell-based. As to conditions: K562, 72 h. In a few lines:
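Cells were cultured with the test agent, serially diluted, for 72 h. The control received the same amount of DMSO. Cell viability was then measured, and IC50 values were taken from sensitivity curves.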
Background: In ATP-based viability assays light output follows the ATP content of the culture.

The target of assay [8] is T3, Protein arginine N-methyltransferase 1. The assay can be described thus: Inhibition of PRMT1 in human MEG-01 cells assessed as reduction in RBM15 methylation level measured after 24 hrs by immunoblotting analysis. The format is cell-based. In a few lines: (§3)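 MEG01 cells were cultured for 24 h with the inhibitor (100 nM, 200 nM) or with DMSO control. Cell extracts were resolved by SDS-PAGE and immunoblotted with anti-methyl-RBM15 antibody and the pan-asymmetric methylation antibody α-Asym24. Equal loading was checked by Ponceau S staining.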

Assay [9] has the same target. The assay can be described thus: Inhibition of PRMT1 in human MEG-01 cells assessed as reduction in RBM15 total asymmetric arginine methylation level at 100 to 200 nM measured after 24 hrs by immunoblotting analysis. The format is cell-based. The following applies: dose 100-200 nM. In a few lines:
as §3

Active and inactive are the calls of the source. The rule behind the calls is not given here.

T3 sequence (Q99873 whole entry, looked up): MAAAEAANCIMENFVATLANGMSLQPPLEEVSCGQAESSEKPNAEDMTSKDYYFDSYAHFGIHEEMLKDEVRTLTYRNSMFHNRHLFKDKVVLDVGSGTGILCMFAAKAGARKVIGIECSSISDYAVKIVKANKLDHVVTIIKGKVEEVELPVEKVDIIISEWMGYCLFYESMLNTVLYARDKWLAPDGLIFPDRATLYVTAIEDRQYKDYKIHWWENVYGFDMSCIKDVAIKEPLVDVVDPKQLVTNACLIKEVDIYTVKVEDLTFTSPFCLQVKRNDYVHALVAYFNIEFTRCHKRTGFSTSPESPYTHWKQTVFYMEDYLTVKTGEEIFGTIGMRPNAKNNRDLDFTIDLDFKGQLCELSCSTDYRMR
Sequence of Protein arginine N-methyltransferase 8 (Q9NR22 whole entry): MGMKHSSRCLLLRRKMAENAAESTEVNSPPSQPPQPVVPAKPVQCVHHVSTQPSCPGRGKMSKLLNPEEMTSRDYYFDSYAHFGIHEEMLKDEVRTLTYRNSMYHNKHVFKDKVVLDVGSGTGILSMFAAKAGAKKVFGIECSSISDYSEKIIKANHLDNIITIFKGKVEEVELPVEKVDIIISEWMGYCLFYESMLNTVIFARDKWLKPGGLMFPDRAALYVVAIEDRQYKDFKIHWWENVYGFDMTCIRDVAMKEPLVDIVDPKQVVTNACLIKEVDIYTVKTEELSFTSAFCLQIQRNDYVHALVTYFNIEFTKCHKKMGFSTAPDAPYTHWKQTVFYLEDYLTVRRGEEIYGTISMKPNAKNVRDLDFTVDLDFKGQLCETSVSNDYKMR

Consider `N=C(N)c1ccc(Nc2ccc(-c3cc4ccc(C(=N)N)cc4[nH]3)cc2)cc1`, for which the IC50 in assay [1] was 2.8 µM; in [2], 8.2 µM; in [3], 3.7 µM; in assay [7] it was 1.08 µM. The Activity in assay [4] was determined as 10.5%. Moreover, the inhibition entry in assay [5], in assay [6] and in assay [9] was “Active” each time. Further, the inhibition entry in assay [8] was “Dose-dependent effect”.

Broadly, the IC50 is the concentration at which inhibition is half-maximal.
